# Only a selection was taken, and hits are over-represented in it overall.
# T cruzi growth-1 – inhibitors of T. cruzi proliferation | T. cruzi beta-gal in NIH3T3, GalScreen luminescence, 90 h | inhibition, % at 8.34 µM | 77,000 compounds, 5.9% hits;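 active means mean inhibition above about 93%, with at least 55% of replicates each passing it, limit read from the data, passing the limit was not always enough; inconclusive means only one of those two conditions holds; inactive means neither condition holds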
# IDH1 R132H inh – blocks human IDH1 R132H reductase activity; diaphorase/resazurin fluorescence, 60 min; inhibition, % at 10 µM; AID 624101; O75874; 70,000 compounds, 0.18% hits; in the data active means inhibition above about 34%; inconclusive means no clear call, values can overlap the other calls; inactive means below about 11%;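 further: 0% = DMSO and 100% = no enzyme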
# Target sequence (O75874 whole entry R132H): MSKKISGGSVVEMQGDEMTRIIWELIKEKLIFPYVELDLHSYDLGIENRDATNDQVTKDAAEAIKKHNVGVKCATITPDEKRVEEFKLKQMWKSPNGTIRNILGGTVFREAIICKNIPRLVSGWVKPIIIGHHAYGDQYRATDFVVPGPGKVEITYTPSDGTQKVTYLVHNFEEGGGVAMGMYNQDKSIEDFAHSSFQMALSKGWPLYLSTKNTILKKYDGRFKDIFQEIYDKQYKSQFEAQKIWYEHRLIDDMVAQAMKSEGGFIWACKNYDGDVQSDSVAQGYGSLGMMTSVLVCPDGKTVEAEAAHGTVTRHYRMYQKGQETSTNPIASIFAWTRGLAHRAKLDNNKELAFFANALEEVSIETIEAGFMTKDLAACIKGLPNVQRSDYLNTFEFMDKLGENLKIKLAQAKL
# GASC1 inh – blocks human GASC-1 (KDM4C) demethylase activity; GST-KDM4C 2-372, H3K9me3 peptide, LANCE TR-FRET; inhibition, % at 12.5 µM; 96,000 compounds, 0.15% hits; AID 720574;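 active means mean replicate inhibition above about 25%, with at least 55% of replicates also reaching it, limit read from the data, passing the limit was not always enough; inconclusive means only one of those two conditions met; inactive means neither condition met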
#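 Material: GST-tagged GASC-1 (JMJD2C) catalytic fragment, aa 2-372 / Quantity: enzyme final amount 10 nM / Medium: HEPES buffer, pH 7.5, plus ascorbate / Doses: one test concentration per compound / Incubation: 30 min reaction, 60 min detection, RT / Measured by: LANCE TR-FRET / Read-out: inhibition from TR-FRET ratio decrease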
# T cruzi growth-2 – inhibitors of T. cruzi proliferation | shares compounds with T cruzi growth-1 | inhibition, % at 8.35 µM | 5,600 compounds, 72% hits | T. cruzi beta-gal in NIH3T3, GalScreen luminescence, 90 h | AID 651739;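 active means mean replicate inhibition above about 95% and at least 55% of replicates individually reaching it, limit read from the data; inconclusive means only one of the two criteria is met; inactive means neither criterion is met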
# T cruzi growth-3 – Trypanosoma cruzi proliferation inhibition; inhibition, % at 2.09 µM; 5,600 compounds, 21% hits; T. cruzi beta-gal in NIH3T3, GalScreen luminescence, 90 h; AID 651740; shares compounds with T cruzi growth-1;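 active means mean inhibition above about 95%, with at least 55% of replicates also reaching it, limit read from the data; inconclusive means meets just one of the two conditions; inactive means meets neither condition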;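 further: plate controls were neutral control median for no effect and positive control median for full effect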
# NIH3T3 tox – kills mouse NIH/3T3 fibroblasts; shares compounds with T cruzi growth-1; NIH/3T3 viability, CellTiter-Glo ATP luminescence, 90 h; cytotoxicity (signal decrease), % at 8.35 µM; 5,600 compounds, 14% hits; AID 651742;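 active means mean signal decrease across replicates above about 35% based on untreated-well scatter, with enough replicates individually passing, limit read from the data; inconclusive means no rule stated though some were filed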;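 further: 0% = median of neutral control wells and 100% = median of positive control wells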
# 3T3 cytotox 2 – cytotoxicity in mouse NIH/3T3 fibroblasts. NIH/3T3 viability, CellTiter-Glo ATP luminescence, 90 h. inhibition, % at 24.9 µM. shares compounds with T cruzi growth-1. AID 651744. 5,600 compounds, 56% hits;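 active means mean loss of cell viability signal at or above a set limit, and enough replicates individually reaching it; inconclusive means meets only the mean limit or only the replicate share; inactive means meets neither condition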;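 further: 0% = median of neutral control wells and 100% = median of positive control wells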
# Active calls of the source: *; ? = inconclusive; / = no result shown.
SMILES,T cruzi growth-1,IDH1 R132H inh,GASC1 inh,T cruzi growth-2,T cruzi growth-3,NIH3T3 tox,3T3 cytotox 2
CCOC(=O)c1c(NC(=O)COc2ccc(F)cc2)sc2c1CCCC2,/,0.5,/,/,/,/,/
C[C@H](CO)N1C[C@H](C)[C@H](CN(C)S(=O)(=O)c2ccc(F)cc2)OCCCC[C@H](C)Oc2ccc(NC(=O)Nc3ccc(C(F)(F)F)cc3)cc2C1=O,93.2,/,1.0,/,/,/,/
COc1ccc(-c2coc3c(CC=C(C)C)c(O)c(OC)cc3c2=O)cc1,/,1.6,/,/,/,/,/
Cc1cccc(OCC(=O)Nc2ccc(Cl)c(-c3nc4ccc(C)cc4o3)c2)c1,/,0.1,/,/,/,/,/
O=S(=O)(c1ccc(F)cc1)N1C[C@@H]2[C@H](c3ccccc31)[C@@H](CO)N2Cc1ccc2c(c1)OCO2,76.7,/,0.9,/,/,/,/
COc1ccccc1CNC(=O)C[C@@H]1CC[C@H]2[C@@H](COC[C@H](O)CN2Cc2cccc(-c3ccncc3)c2)O1,91.9,/,1.0,/,/,/,/
Cc1ccc(S(=O)(=O)N(C)C[C@@H]2Oc3cc(C#CC4CCCC4)ccc3S(=O)(=O)N([C@H](C)CO)C[C@H]2C)cc1,127.7*,-0.1,1.9,103.3*,?,73.9*,66.4*
COc1ccc(-n2c(SCC(=O)Nc3ccc(C(N)=O)cc3)nc3sc4c(c3c2=O)CCCC4)cc1,/,-0.5,/,/,/,/,/
COc1ccc(-c2ccc3c(c2)O[C@H](CN(C)Cc2cccnc2)[C@H](C)CN([C@H](C)CO)S3(=O)=O)cc1,/,0.1,1.0,/,/,/,/
C[C@@H]1CCCCO[C@H](CN(C)Cc2ccc3c(c2)OCO3)[C@H](C)CN([C@H](C)CO)C(=O)c2cc(NC(=O)Nc3ccc(C(F)(F)F)cc3)ccc2O1,?,/,-0.1,96.2*,116.5*,?,95.1*
C/C=C/c1ccc2c(c1)O[C@H](CN(C)Cc1ccc(F)cc1)[C@@H](C)CN([C@@H](C)CO)S2(=O)=O,117.4*,1.1,-1.3,?,89.1,7.6,103.6*
COc1cccc(-c2ccc3c(c2)O[C@H](CN(C)C(=O)c2ccccc2F)[C@H](C)CN([C@H](C)CO)S3(=O)=O)c1,108.5*,0.6,-1.3,105.3*,77.4,45.1*,74.2*
COc1ccc(-c2ccc3c(c2)O[C@H](CN(C)Cc2cccnc2)[C@@H](C)CN([C@H](C)CO)S3(=O)=O)cc1,/,-1.7,-2.4,/,/,/,/
CCCNC(=O)N1[C@H](CO)[C@H](c2ccc(C3=CCCC3)cc2)[C@@H]1C#N,27.2,0.0,3.5,/,/,/,/
COc1ccccc1-c1ccc([C@@H]2[C@@H](C#N)N(C(=O)C3CCCC3)[C@@H]2CO)cc1,/,/,-0.9,/,/,/,/
Cc1cc(C)n2nc(NCc3cccc([N+](=O)[O-])c3)nc2n1,/,-0.4,/,/,/,/,/
COc1ccccc1CNC(=O)C[C@H]1CC[C@H]2[C@@H](COC[C@H](O)CN2Cc2ccccc2)O1,/,/,-1.8,/,/,/,/
CCC(=O)N1CCCCN2[C@H](CO)[C@@H](c3ccc(-c4cccnc4)cc3)[C@@H]2C1,59.7,/,0.9,/,/,/,/
COc1ccccc1NC(=O)N1CC[C@H]2[C@@H]1c1cc(C#Cc3ccc(F)cc3)ccc1N(C)[C@H]2CO,108.2*,/,0.2,106.0*,116.1*,2.7,5.2
C[C@H](CO)N1C[C@H](C)[C@@H](CN(C)C(=O)Nc2ccc(F)cc2)OCCCC[C@H](C)Oc2ccc(NC(=O)Nc3ccc(C(F)(F)F)cc3)cc2C1=O,92.4,1.1,-0.8,/,/,/,/
Cc1cc(C)c(S(=O)(=O)NCC(=O)Nc2cccc(Cl)c2Cl)c(C)c1,/,0.4,/,/,/,/,/
COc1ccc(S(=O)(=O)N(C)C[C@H]2Oc3cc(Br)ccc3S(=O)(=O)N([C@H](C)CO)C[C@H]2C)cc1,?,/,-1.1,102.0*,38.1,5.0,54.2*
CN(C)CC#Cc1ccc([C@@H]2[C@@H](CO)N3CCCCN(C(=O)Nc4ccccc4F)C[C@@H]23)cc1,34.0,/,5.0,/,/,/,/
Cc1cccc(OCC(=O)Nc2ccccc2C(=O)NC2CCCCC2)c1,/,-0.2,/,/,/,/,/
COc1ccc(NC(=O)N(C)C[C@H]2OCCCC[C@@H](C)Oc3ccc(NC(=O)Nc4ccc(C(F)(F)F)cc4)cc3C(=O)N([C@H](C)CO)C[C@@H]2C)cc1,108.4*,1.1,0.1,111.2*,106.0*,-1.9,25.6*
Cc1cc(NC(=O)Cn2nc([N+](=O)[O-])cc2C)ccc1Br,/,-0.3,/,/,/,/,/
O=C(C[C@@H]1CC[C@@H](NS(=O)(=O)c2ccccc2)[C@@H](CO)O1)NCc1ccncn1,-28.2,1.3,-1.1,/,/,/,/

# Compound activity deposited in PubChem BioAssay by Broad Institute.
